In ChEMBL document CHEMBL1123188, “5,5-Diaryl-2-thiohydantoins and 5,5-diaryl-N3-substituted-2-thiohydantoins as potential hypolipidemic agents” (1986):

Assays:
Format in all cases: functional
Rattus norvegicus [1] = experiment: Compound was tested for hypolipidemic activity in male Sprague-Dawley rats by measuring amount of liver cholesterol after administration of 729 mg dose per kg of diet
Outline: (§1)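 Orotic acid liver-lipid model: groups of six male Sprague-Dawley rats unless noted. Test compound mixed into the orotic acid diet at the stated mg/kg diet. Diet and water ad libitum for 14 days, with growth and diet intake monitored. Impaired growth with normal intake was taken as toxicity. At sacrifice, liver homogenized in cold 0.63 M phosphate buffer, pH 7.4. Liver triglyceride and cholesterol reported as mg/g wet liver.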

Rattus norvegicus [2] = experiment: Compound was tested for hypolipidemic activity in male Sprague-Dawley rats by measuring change in body weight after administration of 729 mg dose per kg of diet; outline: as §1
Rattus norvegicus [3] = experiment: Compound was tested for hypolipidemic activity in male Sprague-Dawley rats by measuring amount of liver triglyceride after administration of 729 mg dose per kg of diet; outline: as §1
Rattus norvegicus [4] = species: Rattus norvegicus; experiment: The activity relative to DPTH in liver cholesterol
Outline: (§2)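 Relative activity is the midpoint dose from the orotic acid rat dose-response curves compared against DPTH, with DPTH set to 1.00. Calculated separately for liver cholesterol and for liver triglyceride.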

Rattus norvegicus [5] = experiment: Compound was tested for hypolipidemic activity in male Sprague-Dawley rats by measuring amount of liver cholesterol after administration of 400 mg dose per kg of diet; outline: as §1
Rattus norvegicus [6] = species: Rattus norvegicus; experiment: The activity relative to DPTH in liver triglyceride; outline: as §2
Rattus norvegicus [7] = species: Rattus norvegicus; experiment: The activity relative to DPTH. […] in liver cholesterol.; outline: as §2
Rattus norvegicus [8] = experiment: Compound was tested for hypolipidemic activity in male Sprague-Dawley rats by measuring amount of liver cholesterol after administration of 200 mg dose per kg of diet; outline: as §1
Rattus norvegicus [9] = experiment: Compound was tested for hypolipidemic activity in male Sprague-Dawley rats by measuring amount of liver triglyceride after administration of 200 mg dose per kg of diet; outline: as §1
Rattus norvegicus [10] = species: Rattus norvegicus; experiment: The concentration required to reduce liver cholesterol half-way from the average orotic acid level to the basal level
Outline: (§3)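 Dose-response testing in the 14-day orotic acid diet model, six male Sprague-Dawley rats per group. Midpoint dose (mg/kg diet) read from dose-response curves as the dietary level that brings liver cholesterol or triglyceride half-way between the orotic-acid-fed control and a basal control given no orotic acid.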

Rattus norvegicus [11] = species: Rattus norvegicus; experiment: The concentration required to reduce liver triglyceride half-way from the average orotic acid level to the basal level; outline: as §3
Rattus norvegicus [12] = experiment: Compound was tested for hypolipidemic activity in male Sprague-Dawley rats by measuring amount of liver cholesterol after administration of 600 mg dose per kg of diet; outline: as §1
Rattus norvegicus [13] = experiment: Compound was tested for hypolipidemic activity in male Sprague-Dawley rats by measuring change in body weight after administration of 200 mg dose per kg of diet; outline: as §1
Rattus norvegicus [14] = experiment: Compound was tested for hypolipidemic activity in male Sprague-Dawley rats by measuring amount of liver triglyceride after administration of 600 mg dose per kg of diet; outline: as §1
Rattus norvegicus [15] = species: Rattus norvegicus; experiment: The activity relative to DPTH. in liver triglyceride.; outline: as §2
Rattus norvegicus [16] = experiment: Compound was tested for hypolipidemic activity in male Sprague-Dawley rats by measuring change in body weight after administration of 400 mg dose per kg of diet; outline: as §1
Rattus norvegicus [17] = experiment: Compound was tested for hypolipidemic activity in male Sprague-Dawley rats by measuring amount of liver triglyceride after administration of 400 mg dose per kg of diet; outline: as §1
Rattus norvegicus [18] = experiment: Compound was tested for hypolipidemic activity in male Sprague-Dawley rats by measuring change in body weight after administration of 600 mg dose per kg of diet; outline: as §1
Rattus norvegicus [19] = experiment: Compound was tested for hypolipidemic activity in male Sprague-Dawley rats by measuring amount of liver cholesterol after administration of 635 mg dose per kg of diet; outline: as §1
Rattus norvegicus [20] = experiment: Compound was tested for hypolipidemic activity in male Sprague-Dawley rats by measuring amount of liver triglyceride after administration of 635 mg dose per kg of diet; outline: as §1
Rattus norvegicus [21] = experiment: Compound was tested for hypolipidemic activity in male Sprague-Dawley rats by measuring change in body weight after administration of 635 mg dose per kg of diet; outline: as §1
Rattus norvegicus [22] = experiment: Compound was tested for hypolipidemic activity in male Sprague-Dawley rats by measuring change in body weight after administration of 100 mg dose per kg of diet; outline: as §1
Rattus norvegicus [23] = experiment: Compound was tested for hypolipidemic activity in male Sprague-Dawley rats by measuring amount of liver cholesterol after administration of 100 mg dose per kg of diet; outline: as §1
Rattus norvegicus [24] = experiment: Compound was tested for hypolipidemic activity in male Sprague-Dawley rats by measuring amount of liver triglyceride after administration of 100 mg dose per kg of diet; outline: as §1
Rattus norvegicus [25] = experiment: Compound was tested for hypolipidemic activity in male Sprague-Dawley rats by measuring amount of liver cholesterol after administration of 735 mg dose per kg of diet; outline: as §1
Rattus norvegicus [26] = experiment: Compound was tested for hypolipidemic activity in male Sprague-Dawley rats by measuring amount of liver triglyceride after administration of 735 mg dose per kg of diet; outline: as §1
Rattus norvegicus [27] = experiment: Compound was tested for hypolipidemic activity in male Sprague-Dawley rats by measuring change in body weight after administration of 735 mg dose per kg of diet; outline: as §1
Rattus norvegicus [28] = experiment: Compound was tested for hypolipidemic activity in male Sprague-Dawley rats by measuring amount of liver triglyceride after administration of 770 mg dose per kg of diet; outline: as §1
Rattus norvegicus [29] = experiment: Compound was tested for hypolipidemic activity in male Sprague-Dawley rats by measuring change in body weight after administration of 770 mg dose per kg of diet; outline: as §1
Rattus norvegicus [30] = experiment: Compound was tested for hypolipidemic activity in male Sprague-Dawley rats by measuring amount of liver cholesterol after administration of 770 mg dose per kg of diet; outline: as §1
Rattus norvegicus [31] = experiment: Compound was tested for hypolipidemic activity in male Sprague-Dawley rats by measuring amount of liver cholesterol after administration of 750 mg dose per kg of diet; outline: as §1
Rattus norvegicus [32] = experiment: Compound was tested for hypolipidemic activity in male Sprague-Dawley rats by measuring change in body weight after administration of 750 mg dose per kg of diet; outline: as §1
Rattus norvegicus [33] = experiment: Compound was tested for hypolipidemic activity in male Sprague-Dawley rats by measuring amount of liver triglyceride after administration of 750 mg dose per kg of diet; outline: as §1

CCCCN1C(=O)C(c2ccccn2)(c2ccccn2)NC1=S
Liver cholesterol (Rattus norvegicus [1]): 12.2 mg/g | Body weight change (Rattus norvegicus [2]): 140 g | Liver TG (Rattus norvegicus [3]): 85 mg/g

CCCCN1C(=O)C(c2ccccc2)(c2ccccc2)NC1=S
Relative activity (Rattus norvegicus [4]): 0.71 | Liver cholesterol (Rattus norvegicus [5]): 10.7 mg/g | Relative activity (Rattus norvegicus [6]): 0.22 | Cholesterol (Rattus norvegicus [7]): 0.71 | Liver cholesterol (Rattus norvegicus [8]): 17.8 mg/g | Liver TG (Rattus norvegicus [9]): 97 mg/g | Cholesterol (Rattus norvegicus [10]): 340 mg kg-1 diet | Midpoint dose (Rattus norvegicus [10]): 340 mg/kg | Midpoint dose (Rattus norvegicus [11]): 450 mg/kg | TG (Rattus norvegicus [11]): 450 mg kg-1 diet | Liver cholesterol (Rattus norvegicus [12]): 4.2 mg/g | Body weight change (Rattus norvegicus [13]): 185 g | Liver TG (Rattus norvegicus [14]): 19 mg/g | TG (Rattus norvegicus [15]): 0.22 | Body weight change (Rattus norvegicus [16]): 210 g | Liver TG (Rattus norvegicus [17]): 70 mg/g | Body weight change (Rattus norvegicus [18]): 134 g

O=C1NC(=S)NC1(c1ccccc1)c1ccc(O)cc1 (racemic)
Liver cholesterol (Rattus norvegicus [19]): 9.1 mg/g | Liver TG (Rattus norvegicus [20]): 48 mg/g | Body weight change (Rattus norvegicus [21]): 130 g

O=C1NC(=S)NC1(c1ccccn1)c1ccccn1
Relative activity (Rattus norvegicus [4]): 1.33 | Body weight change (Rattus norvegicus [22]): 180 g | Liver cholesterol (Rattus norvegicus [5]): 2.8 mg/g | Relative activity (Rattus norvegicus [6]): 0.43 | Liver cholesterol (Rattus norvegicus [8]): 10.3 mg/g | Liver cholesterol (Rattus norvegicus [23]): 17 mg/g | Liver TG (Rattus norvegicus [9]): 72 mg/g | Midpoint dose (Rattus norvegicus [10]): 180 mg/kg | Midpoint dose (Rattus norvegicus [11]): 235 mg/kg | Liver cholesterol (Rattus norvegicus [12]): 3 mg/g | Body weight change (Rattus norvegicus [13]): 181 g | Liver TG (Rattus norvegicus [14]): 16 mg/g | Body weight change (Rattus norvegicus [16]): 203 g | Liver TG (Rattus norvegicus [24]): 100 mg/g | Liver TG (Rattus norvegicus [17]): 28 mg/g | Body weight change (Rattus norvegicus [18]): 132 g

COc1ccc(C2(c3ccc(OC)cc3)NC(=S)NC2=O)cc1
Liver cholesterol (Rattus norvegicus [25]): 21.6 mg/g | Liver TG (Rattus norvegicus [26]): 82 mg/g | Body weight change (Rattus norvegicus [27]): 135 g

O=C1N(c2ccccc2)C(=S)NC1(c1ccccc1)c1ccccc1
Liver TG (Rattus norvegicus [28]): 42 mg/g | Body weight change (Rattus norvegicus [29]): 91 g | Liver cholesterol (Rattus norvegicus [30]): 8.6 mg/g

O=C1NC(=S)NC1(c1ccc(Cl)cc1)c1ccc(Cl)cc1
Liver cholesterol (Rattus norvegicus [31]): 13.2 mg/g | Body weight change (Rattus norvegicus [32]): 91 g | Liver TG (Rattus norvegicus [33]): 82 mg/g

O=C1NC(=S)NC1(c1ccccc1)c1ccccc1 [THIOPHENYTOIN]
Relative activity (Rattus norvegicus [4]): 1 | Relative activity (Rattus norvegicus [6]): 1 | Midpoint dose (Rattus norvegicus [10]): 240 mg/kg | Midpoint dose (Rattus norvegicus [11]): 100 mg/kg | Liver cholesterol (Rattus norvegicus [12]): 3 mg/g | Liver TG (Rattus norvegicus [14]): 16 mg/g | Body weight change (Rattus norvegicus [18]): 136 g

COc1ccc(C2(c3ccccc3)NC(=S)NC2=O)cc1 (racemic)
Liver cholesterol (Rattus norvegicus [19]): 23.1 mg/g | Liver TG (Rattus norvegicus [20]): 70 mg/g | Body weight change (Rattus norvegicus [21]): 144 g
